From ChEMBL document CHEMBL4396889, “From Inhibition to Degradation: Targeting the Antiapoptotic Protein Myeloid Cell Leukemia 1 (MCL1)” (J Med Chem, 2019)

Key:
Assay type in all cases: cell-based
[1] = biological target: T1, Protein cereblon/Induced myeloid leukemia cell differentiation protein Mcl-1 (Homo sapiens) (UniProt Q07820+Q96SW2); experiment: Protac activity at Cereblon/MCL1 short isoform in wild type human OPM2 cells assessed as MCL1 short isoform abundance at 50 nM after 48 hrs by immunoblot analysis relative to control
T1 sequence (Q07820 whole entry, looked up, canonical isoform): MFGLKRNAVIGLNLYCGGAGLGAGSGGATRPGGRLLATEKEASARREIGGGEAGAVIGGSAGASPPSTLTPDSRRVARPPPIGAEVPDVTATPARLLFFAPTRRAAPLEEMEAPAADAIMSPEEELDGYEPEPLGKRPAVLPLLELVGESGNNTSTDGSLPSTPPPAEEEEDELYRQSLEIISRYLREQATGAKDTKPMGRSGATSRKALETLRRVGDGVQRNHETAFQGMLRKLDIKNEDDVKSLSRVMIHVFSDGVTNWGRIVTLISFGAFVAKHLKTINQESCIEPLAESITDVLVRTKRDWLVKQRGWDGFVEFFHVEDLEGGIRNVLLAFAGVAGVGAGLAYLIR
T1 sequence (Q96SW2 whole entry, looked up, canonical isoform): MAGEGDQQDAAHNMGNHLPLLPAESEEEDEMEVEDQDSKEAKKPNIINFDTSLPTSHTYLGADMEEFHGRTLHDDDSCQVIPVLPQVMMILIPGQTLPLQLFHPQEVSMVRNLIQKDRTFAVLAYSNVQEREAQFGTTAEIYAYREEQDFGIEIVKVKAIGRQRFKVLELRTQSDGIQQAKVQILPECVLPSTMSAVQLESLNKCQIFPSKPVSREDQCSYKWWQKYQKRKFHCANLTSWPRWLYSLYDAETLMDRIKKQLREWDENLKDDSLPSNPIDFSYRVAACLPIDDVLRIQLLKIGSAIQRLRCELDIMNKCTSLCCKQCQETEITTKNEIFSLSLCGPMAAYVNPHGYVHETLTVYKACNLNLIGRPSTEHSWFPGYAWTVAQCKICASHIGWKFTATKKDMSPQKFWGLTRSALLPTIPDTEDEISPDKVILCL
Procedure, shortened: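 OPM2 wild-type cells, run alongside the CRBN-/- line, were treated for 48 h with compound or DMSO. The MCL1 long and short isoforms were then measured by immunoblot against the DMSO control.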

[2] = biological target: T2, Induced myeloid leukemia cell differentiation protein Mcl-1 (Homo sapiens, UniProt Q07820); experiment: Induction of MCL1 long isoform degradation in CRBN-/- human OPM2 cells assessed as protein abundance at 100 nM after 48 hrs by immunoblot analysis relative to control
T2 sequence (Q07820 whole entry, canonical isoform): as the sequence (Q07820 whole entry, looked up, canonical isoform) above
Procedure, shortened: (§1)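 OPM2 multiple myeloma cells, wild type or CRBN-knockout, were treated for 48 h with degrader or DMSO vehicle. MCL1 long and short isoforms were detected by immunoblot and levels compared with DMSO controls.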

[3] = biological target: T2, Induced myeloid leukemia cell differentiation protein Mcl-1; experiment: Induction of MCL1 short isoform degradation in CRBN-/- human OPM2 cells assessed as protein abundance at 250 nM after 48 hrs by immunoblot analysis relative to control; procedure, shortened: as §1
[4] = biological target: T1, Protein cereblon/Induced myeloid leukemia cell differentiation protein Mcl-1 (Homo sapiens); experiment: Protac activity at Cereblon/MCL1 short isoform in human OPM2 cells assessed as MCL1 short isoform level at 300 nM pre-incubated for 72 hrs followed by cycloheximide addition and measured after 120 mins by immunoblot analysis (reference value: 14%)
Procedure, shortened: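 OPM2 or MM1.S cells were treated for 72 h with compound or DMSO. Cycloheximide was added for the final 30, 60 or 120 min. MCL1 was read by immunoblot and compared with DMSO-treated cells as a normal-turnover reference.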

[5] = biological target: T1, Protein cereblon/Induced myeloid leukemia cell differentiation protein Mcl-1 (Homo sapiens); experiment: Protac activity at Cereblon/MCL1 long isoform in human MM1S cells assessed as MCL1 long isoform level at 300 nM pre-incubated for 72 hrs followed by cycloheximide addition and measured after 60 mins by immunoblot analysis (reference value: 82%)
Procedure, shortened: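 Cycloheximide chase: cells were treated for 72 h with DMSO or degrader, with cycloheximide added for the final 30, 60 or 120 min. OPM2 and MM1.S cells were used, and wild-type OPM2 was compared with OPM2 CRBN-/- at 60 and 120 min. MCL1 was detected by immunoblot.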

Activity [1]: 79%
Activity [2]: 90%
Activity [3]: 97%
Activity [4]: 2%
Activity [5]: 58%
SMILES: Cc1nn(C)c(COc2ccc(N3CCN(S(=O)(=O)N(C)C)CC3)cc2)c1-c1cccc2c(CCCOc3cccc4ccccc34)c(C(=O)O)n(CCN3CCN(C(=O)COc4cccc5c4C(=O)N(C4CCC(=O)NC4=O)C5=O)CC3)c12 (stereo not given)
